The source of these data is ChEMBL document CHEMBL5038590, “Discovery of G Protein-Biased Ligands against 5-HT7R” (J Med Chem, 2021).

The test system of experiment [1] is Mus musculus. The experiment is described as follows: Effect on shank3-/- mouse model of autism spectrum disorder assessed as time taken for duration of self grooming at 30 mg/kg, ip after 30 mins under 40 lux lighting (reference value: 224 +/- 47.4 sec). Type of experiment: functional. Particulars: 0.5 h; call rule not given here.
Experiment [2] has as its system Mus musculus. The experiment is described as follows: Effect on wild type mouse assessed as time taken for duration of self grooming at 30 mg/kg, ip after 30 mins under 40 lux lighting (reference value: 43.7 +/- 10.8 sec). It counts as functional. Particulars: 0.5 h.
In experiment [3] the target is 5-hydroxytryptamine receptor 2A (Homo sapiens, UniProt P28223). As to the kind of experiment: Binding affinity to 5-HT2AR (unknown origin). In a few lines: (§1)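 Run by the NIMH Psychoactive Drug Screening Program as competition radioligand binding on crude membranes of cells expressing the recombinant receptor. Eleven dilutions (0.05 nM–50 μM, prepared at 5× assay concentration) were made in 50 mM Tris-HCl, 10 mM MgCl₂, 1 mM EDTA, pH 7.4. Incubation was 1.5 h at rt in the dark, followed by GF/B filtration (0.3% PEI) and scintillation counting. IC₅₀ was converted to Ki; at least triplicate.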
Sequence of 5-hydroxytryptamine receptor 2A (P28223 whole entry): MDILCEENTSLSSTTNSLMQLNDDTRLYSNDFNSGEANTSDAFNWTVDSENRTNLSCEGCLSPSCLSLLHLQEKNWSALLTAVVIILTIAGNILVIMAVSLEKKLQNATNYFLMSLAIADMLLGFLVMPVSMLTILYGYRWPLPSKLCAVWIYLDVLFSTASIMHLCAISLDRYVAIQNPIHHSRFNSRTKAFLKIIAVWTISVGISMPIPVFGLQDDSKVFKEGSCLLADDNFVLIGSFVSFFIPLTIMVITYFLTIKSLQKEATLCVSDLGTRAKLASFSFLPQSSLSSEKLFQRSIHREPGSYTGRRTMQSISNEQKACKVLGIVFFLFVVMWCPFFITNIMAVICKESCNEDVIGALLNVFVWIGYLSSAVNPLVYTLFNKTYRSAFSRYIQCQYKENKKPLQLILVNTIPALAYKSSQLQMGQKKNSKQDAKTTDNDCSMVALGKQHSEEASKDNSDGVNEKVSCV

Experiment [4] concerns the target 5-hydroxytryptamine receptor 1B (Homo sapiens, UniProt P28222). As to the kind of experiment: Binding affinity to 5-HT1BR (unknown origin). In a few lines: as §1
For experiment [5], the target named is T1, 5-hydroxytryptamine receptor 2C (Homo sapiens, UniProt P28335).
T1 sequence (P28335 whole entry): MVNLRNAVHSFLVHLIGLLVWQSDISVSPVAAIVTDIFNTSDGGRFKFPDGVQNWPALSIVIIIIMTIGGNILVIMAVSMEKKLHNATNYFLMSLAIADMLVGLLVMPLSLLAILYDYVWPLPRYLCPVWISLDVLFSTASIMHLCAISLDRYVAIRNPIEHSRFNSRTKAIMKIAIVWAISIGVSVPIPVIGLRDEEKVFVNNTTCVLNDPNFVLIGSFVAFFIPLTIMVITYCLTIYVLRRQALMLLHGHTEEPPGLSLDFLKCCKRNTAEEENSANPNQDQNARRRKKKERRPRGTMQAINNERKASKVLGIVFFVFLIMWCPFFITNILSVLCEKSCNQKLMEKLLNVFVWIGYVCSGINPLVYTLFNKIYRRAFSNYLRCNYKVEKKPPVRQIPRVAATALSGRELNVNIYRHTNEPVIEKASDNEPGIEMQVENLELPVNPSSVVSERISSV
The experiment is described as follows: Binding affinity to 5-HT2CR (unknown origin). A digest of the protocol:
as §1

The target in experiment [6] is 5-hydroxytryptamine receptor 1D (Homo sapiens, UniProt P28221). As to the kind of experiment: Binding affinity to 5-HT1DR (unknown origin). A digest of the protocol: as §1
Sequence of 5-hydroxytryptamine receptor 1D (P28221 whole entry): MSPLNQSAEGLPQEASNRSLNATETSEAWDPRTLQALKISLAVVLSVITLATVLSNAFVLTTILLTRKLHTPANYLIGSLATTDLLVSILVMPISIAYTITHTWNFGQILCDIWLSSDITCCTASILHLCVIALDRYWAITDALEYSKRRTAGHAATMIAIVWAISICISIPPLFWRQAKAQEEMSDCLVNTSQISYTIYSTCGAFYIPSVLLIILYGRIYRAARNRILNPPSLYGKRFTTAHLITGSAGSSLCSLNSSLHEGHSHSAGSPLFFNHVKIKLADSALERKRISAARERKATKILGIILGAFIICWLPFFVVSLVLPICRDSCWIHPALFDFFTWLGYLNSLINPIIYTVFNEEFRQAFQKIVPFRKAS
The target in experiment [7] is 5-hydroxytryptamine receptor 1E (Homo sapiens, UniProt P28566). As to the kind of experiment: Binding affinity to 5-HT1ER (unknown origin). In a few lines:
as §1

For experiment [8], the target named is 5-hydroxytryptamine receptor 2B (Homo sapiens, UniProt P41595). As to the kind of experiment: Binding affinity to 5-HT2BR (unknown origin). In a few lines: as §1
Sequence of 5-hydroxytryptamine receptor 2B (P41595 whole entry, the tested form may be a part): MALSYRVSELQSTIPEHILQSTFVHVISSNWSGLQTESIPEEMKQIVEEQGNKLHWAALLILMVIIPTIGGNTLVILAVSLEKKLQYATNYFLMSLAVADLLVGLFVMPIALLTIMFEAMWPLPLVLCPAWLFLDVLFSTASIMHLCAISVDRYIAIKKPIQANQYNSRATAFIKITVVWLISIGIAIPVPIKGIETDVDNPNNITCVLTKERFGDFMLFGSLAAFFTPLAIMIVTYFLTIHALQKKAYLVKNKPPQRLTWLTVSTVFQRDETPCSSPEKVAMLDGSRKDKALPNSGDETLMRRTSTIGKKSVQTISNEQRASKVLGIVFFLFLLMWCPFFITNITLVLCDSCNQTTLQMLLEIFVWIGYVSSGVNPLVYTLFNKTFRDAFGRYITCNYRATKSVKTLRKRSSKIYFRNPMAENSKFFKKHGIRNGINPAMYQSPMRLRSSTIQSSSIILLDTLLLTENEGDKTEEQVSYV
The target in experiment [9] is T2, 5-hydroxytryptamine receptor 7 (Homo sapiens, UniProt P34969). The experiment is described as follows: Agonist activity at 5-HT7R (unknown origin) transfected in HEK293 cells expressing tTA-dependent luciferase reporter and beta arrestin 2-TEV fusion gene assessed as beta arrestin recruitment incubated for 22 hrs by Tango assay. Particulars: hek293. Type of experiment: functional, cell-based.
T2 sequence (P34969 whole entry, the tested form may be a part): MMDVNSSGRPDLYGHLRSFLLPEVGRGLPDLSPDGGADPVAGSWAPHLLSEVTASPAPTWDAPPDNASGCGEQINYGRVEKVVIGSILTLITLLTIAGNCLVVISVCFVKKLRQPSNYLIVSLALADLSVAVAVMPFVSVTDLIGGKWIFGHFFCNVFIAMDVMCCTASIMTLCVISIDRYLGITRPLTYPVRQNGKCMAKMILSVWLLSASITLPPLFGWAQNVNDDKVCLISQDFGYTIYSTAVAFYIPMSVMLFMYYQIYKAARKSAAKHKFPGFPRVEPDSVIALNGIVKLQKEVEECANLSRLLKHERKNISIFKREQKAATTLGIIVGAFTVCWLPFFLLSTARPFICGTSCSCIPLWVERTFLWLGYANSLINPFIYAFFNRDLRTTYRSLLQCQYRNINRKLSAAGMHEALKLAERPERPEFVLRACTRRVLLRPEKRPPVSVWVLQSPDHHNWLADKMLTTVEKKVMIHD

The target in experiment [10] is T3, 5-hydroxytryptamine receptor 3A (Homo sapiens, UniProt P46098).
T3 sequence (P46098 whole entry): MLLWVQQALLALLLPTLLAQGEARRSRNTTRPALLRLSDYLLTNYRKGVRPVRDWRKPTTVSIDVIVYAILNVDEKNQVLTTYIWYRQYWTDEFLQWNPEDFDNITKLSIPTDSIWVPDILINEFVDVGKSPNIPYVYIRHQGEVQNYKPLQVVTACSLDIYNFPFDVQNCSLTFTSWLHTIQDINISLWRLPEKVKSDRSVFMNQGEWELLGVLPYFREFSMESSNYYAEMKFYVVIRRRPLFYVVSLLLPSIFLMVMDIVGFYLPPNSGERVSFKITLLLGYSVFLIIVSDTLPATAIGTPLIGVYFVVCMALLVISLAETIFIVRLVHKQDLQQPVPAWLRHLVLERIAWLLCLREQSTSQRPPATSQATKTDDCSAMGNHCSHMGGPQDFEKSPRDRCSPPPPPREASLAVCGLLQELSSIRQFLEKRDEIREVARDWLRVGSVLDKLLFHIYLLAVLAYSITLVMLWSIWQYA
As to the kind of experiment: Binding affinity to 5-HT3R (unknown origin). A digest of the protocol: as §1

The target of experiment [11] is 5-hydroxytryptamine receptor 5A (Homo sapiens, UniProt P47898). As to the kind of experiment: Binding affinity to 5-HT5AR (unknown origin). In a few lines:
as §1

Experiment [12] concerns the target T2, 5-hydroxytryptamine receptor 7. As to the kind of experiment: Displacement of [3H] D-lysergic acid diethylamide from 5-HT7R (unknown origin) transfected in HEK293 cells incubated for 1.5 hrs by microbeta scintillation counter analysis. It counts as cell-based. Particulars: read-out: Ki.
The target is the same in experiment [13].
The target in experiment [14] is T4, 5-hydroxytryptamine receptor 1A (Homo sapiens, UniProt P08908).
T4 sequence (P08908 whole entry): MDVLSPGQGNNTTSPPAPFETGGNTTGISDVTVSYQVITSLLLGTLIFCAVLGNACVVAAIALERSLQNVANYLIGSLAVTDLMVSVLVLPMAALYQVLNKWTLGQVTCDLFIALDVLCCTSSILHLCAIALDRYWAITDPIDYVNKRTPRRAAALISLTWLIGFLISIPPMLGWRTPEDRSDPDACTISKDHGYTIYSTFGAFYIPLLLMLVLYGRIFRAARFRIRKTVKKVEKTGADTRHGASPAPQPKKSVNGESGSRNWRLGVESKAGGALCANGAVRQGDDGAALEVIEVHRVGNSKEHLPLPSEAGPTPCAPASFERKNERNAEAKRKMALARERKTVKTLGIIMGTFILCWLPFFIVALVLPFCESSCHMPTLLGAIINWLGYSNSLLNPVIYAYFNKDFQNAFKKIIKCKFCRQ
As to the kind of experiment: Binding affinity to 5-HT1AR (unknown origin). In a few lines: as §1

The target in experiment [15] is 5-hydroxytryptamine receptor 6 (Homo sapiens, UniProt P50406). As to the kind of experiment: Binding affinity to 5-HT6R (unknown origin). A digest of the protocol: as §1
Sequence of 5-hydroxytryptamine receptor 6 (P50406 whole entry): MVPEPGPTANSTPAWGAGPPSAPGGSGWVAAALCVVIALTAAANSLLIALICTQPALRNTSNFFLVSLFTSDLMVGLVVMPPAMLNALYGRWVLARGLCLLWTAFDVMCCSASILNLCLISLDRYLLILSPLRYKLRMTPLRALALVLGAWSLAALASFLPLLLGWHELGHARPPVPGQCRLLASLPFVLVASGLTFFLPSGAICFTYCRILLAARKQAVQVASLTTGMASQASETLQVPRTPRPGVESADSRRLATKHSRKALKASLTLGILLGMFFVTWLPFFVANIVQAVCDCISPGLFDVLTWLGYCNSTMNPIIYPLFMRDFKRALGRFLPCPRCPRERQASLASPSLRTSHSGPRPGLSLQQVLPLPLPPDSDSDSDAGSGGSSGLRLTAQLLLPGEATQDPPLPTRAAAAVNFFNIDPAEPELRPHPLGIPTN

Sequence of 5-hydroxytryptamine receptor 1E (P28566 whole entry): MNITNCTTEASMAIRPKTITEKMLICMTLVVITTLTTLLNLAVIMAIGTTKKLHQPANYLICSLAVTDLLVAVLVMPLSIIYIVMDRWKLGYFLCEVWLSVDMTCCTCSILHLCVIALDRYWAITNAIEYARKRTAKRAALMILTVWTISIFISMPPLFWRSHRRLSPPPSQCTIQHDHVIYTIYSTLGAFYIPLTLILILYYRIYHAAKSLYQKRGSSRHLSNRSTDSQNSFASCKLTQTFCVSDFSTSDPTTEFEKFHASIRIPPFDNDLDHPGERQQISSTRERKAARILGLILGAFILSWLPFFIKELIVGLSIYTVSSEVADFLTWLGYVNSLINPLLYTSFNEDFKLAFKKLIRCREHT
Sequence of 5-hydroxytryptamine receptor 1B (P28222 whole entry): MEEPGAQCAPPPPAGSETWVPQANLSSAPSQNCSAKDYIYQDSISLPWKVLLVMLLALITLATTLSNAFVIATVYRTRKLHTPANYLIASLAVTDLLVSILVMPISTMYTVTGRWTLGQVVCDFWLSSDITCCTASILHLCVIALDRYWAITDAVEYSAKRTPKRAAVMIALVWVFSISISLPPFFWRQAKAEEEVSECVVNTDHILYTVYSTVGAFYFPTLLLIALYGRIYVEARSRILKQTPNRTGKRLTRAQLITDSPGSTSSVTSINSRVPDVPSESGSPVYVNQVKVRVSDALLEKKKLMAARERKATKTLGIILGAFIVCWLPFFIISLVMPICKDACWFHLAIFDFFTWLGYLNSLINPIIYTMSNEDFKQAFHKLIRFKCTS
Sequence of 5-hydroxytryptamine receptor 5A (P47898 whole entry): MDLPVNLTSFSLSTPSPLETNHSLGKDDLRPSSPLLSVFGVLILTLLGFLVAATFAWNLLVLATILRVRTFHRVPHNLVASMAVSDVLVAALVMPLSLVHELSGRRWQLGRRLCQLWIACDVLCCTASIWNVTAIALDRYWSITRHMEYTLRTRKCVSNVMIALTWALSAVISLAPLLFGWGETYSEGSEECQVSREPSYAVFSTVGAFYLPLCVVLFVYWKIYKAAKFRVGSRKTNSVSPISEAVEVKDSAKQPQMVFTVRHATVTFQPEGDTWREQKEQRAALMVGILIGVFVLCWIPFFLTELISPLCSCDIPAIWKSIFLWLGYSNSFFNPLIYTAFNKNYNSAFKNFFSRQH

For the molecule `CC1CCN(CC[C@H]2CCCN2S(=O)(=O)c2cccc(O)c2)CC1`, the Time amounted to 181 s with Mus musculus [1] and 29.3 s with Mus musculus [2].
In the case of `CCCN(CCC)CCc1ccc(Cl)c(-c2ccccc2OC)c1`, the Ki (commonly the dissociation constant of the complex between target and ligand, obtained from inhibition or displacement) was 1200 nM in experiment [3]; 160 nM in experiment [4]; more than 10000 nM in [5]; 38 nM in [6]; more than 10000 nM in experiment [7]; 230 nM in [8]. The Ki in experiment [10] is more than 10000 nM; in experiment [11], 2900 nM; in experiment [12], 20 nM; in experiment [14], 65 nM; in experiment [15] it was more than 10000 nM. The EC50 (usually the concentration needed to bring the measured effect to its halfway point) is “Not Active” in [9] and 1400 nM in [13].
Take `CCN(CC)CCc1ccc(Cl)c(-c2ccccc2OC)c1`: the Ki is 680 nM in [3]; 160 nM in experiment [4]; more than 10000 nM in experiment [5]; 8.4 nM in experiment [6]; 6700 nM in [7]; 320 nM in [8]. The Ki is more than 10000 nM in [10]; 2100 nM in [11]; 25 nM in experiment [12]; 84 nM in experiment [14]; more than 10000 nM in experiment [15]. Also, the values for the EC50 result in [9] and in experiment [13] were “Not Active” and 1900 nM, respectively.
